Calls of active or inactive are those of the source. The rule behind the calls is not given here.
Assays:
PC-3 [1] = assay: Cytotoxicity against human PC-3 cells assessed as reduction in cell viability at 0.24 uM measured after 24 hrs in presence of antioxidant N-acetyl-L-cysteine by SRB assay; type: functional, cell-based
How it was run: (§1)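 SRB assay: PC3 seeded 1×10^4 per well, after 24 h exposed 24 h at 37 °C, 5% CO2 with or without 1 mM N-acetyl-L-cysteine; vehicle 0.1% DMSO. Fixed with 15% TCA at 4 °C for 1 h, dried, stained 0.4% sulforhodamine B, dye solubilized in 10 mM Tris, absorbance 540 nm; ANOVA/Tukey.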

PC-3 [2] = assay: Cytotoxicity against human PC-3 cells assessed as reduction in cell viability at 0.24 uM measured after 24 hrs by SRB assay; type: functional, cell-based; how it was run: as §1
PC-3 [3] = assay: Induction of morphological changes in human PC-3 cells assessed as cell rounding at 0.24 uM measured after 24 hrs by phase contrast microscopy; type: functional, cell-based
How it was run: (§2)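 PC3 cells were seeded at 1×10^5 per well in 6-well plates and treated after 24 h, with or without 1 mM N-acetyl-L-cysteine. The same observation field was imaged by phase contrast microscopy at 1, 2, 3, 4 and 24 h. DMSO vehicle served as control.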

PC-3 [4] = assay: Cell cycle arrest in human PC-3 cells assessed as reduction in cell accumulation at G0/G1 phase at 0.24 uM measured after 3 hrs by propidium iodide staining based flow cytometry; type: functional
How it was run: (§3)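 PC3 cells seeded 1×10^5 per well in 6-well plates, exposed 3 h, with or without 1 mM N-acetyl-L-cysteine pretreatment; vehicle 0.1% DMSO. Harvested with trypsin-EDTA, fixed in 75% ethanol in PBS at 4 °C for 30 min, stained 1 h with RNase (1.5 mg mL^-1) and propidium iodide (90 μg mL^-1); DNA content by flow cytometry. Phase fractions compared with control by ANOVA/Tukey.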

PC-3 [5] = assay: Cell cycle arrest in human PC-3 cells assessed as up regulation of CDKN1A gene expression at 0.24 uM measured after 3 hrs by qPCR analysis; type: functional, cell-based
PC-3 [6] = assay: Induction of apoptosis in human PC-3 cells assessed as early apoptotic cells at 0.24 uM measured after 6 hrs by Alexa Fluor 488-annexin V/propidium iodide staining based flow cytometry (reference value: 6%); type: functional
PC-3 [7] = assay: Induction of morphological changes in human PC-3 cells assessed as cell rounding at 0.24 uM measured after 24 hrs in presence of antioxidant N-acetyl-L-cysteine by phase contrast microscopy; type: functional, cell-based; how it was run: as §2
PC-3 [8] = assay: Induction of morphological changes in human PC-3 cells assessed as reduction in cell density at 0.24 uM measured after 24 hrs by phase contrast microscopy; type: functional, cell-based; how it was run: as §2
PC-3 [9] = assay: Cell cycle arrest in human PC-3 cells assessed as down regulation of cyclin D1 expression at 0.24 uM measured after 3 hrs by Western blot analysis; type: functional, cell-based
How it was run: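 Western blot: PC3 seeded 1×10^7 per 100 mm dish, treated 3 h or 6 h, lysed in RIPA with protease/phosphatase inhibitors; 50 μg protein on 12% SDS-PAGE, PVDF transfer, 5% milk block, anti-cyclin D1 (1:1000) overnight at 4 °C, HRP anti-rabbit secondary, β-actin loading control, ECL detection and band densitometry; two independent experiments.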

PC-3 [10] = assay: Cell cycle arrest in human PC-3 cells assessed as increase in cell accumulation at sub-G1 phase at 0.24 uM measured after 3 hrs in presence of antioxidant N-acetyl-L-cysteine by propidium iodide staining based flow cytometry; type: functional; how it was run: as §3
PC-3 [11] = assay: Cell cycle arrest in human PC-3 cells assessed as reduction in cell accumulation at G0/G1 phase in presence of antioxidant N-acetyl-L-cysteine at 0.24 uM measured after 3 hrs by propidium iodide staining based flow cytometry; type: functional; how it was run: as §3
PC-3 [12] = assay: Cell cycle arrest in human PC-3 cells assessed as reduction in cell accumulation at G0/G1 phase in presence of antioxidant N-acetyl-L-cysteine at 0.05 uM measured after 3 hrs by propidium iodide staining based flow cytometry; type: functional; how it was run: as §3
PC-3 [13] = assay: Induction of apoptosis in human PC-3 cells assessed as effect on BAX gene expression at 0.05 uM measured after 3 hrs by qPCR analysis; type: functional, cell-based
How it was run: (§4)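 Seeded 1×10^5 cells per well in 6-well plates; PC3 treated 3 h. Total RNA extracted, qPCR; each target normalized to reference gene (β-actin) by efficiency-corrected ΔΔCt (Pfaffl) against a control calibrator sample, efficiencies from amplification profiles. Mean ± SEM of four independent experiments.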

PC-3 [14] = assay: Cytotoxicity against human PC-3 cells assessed as cell growth inhibition at 0.05 uM measured after 48 hrs in presence of 0.5 to 50 uM NO scavenger carboxy-PTIO by CCK-8 assay; type: functional, cell-based
How it was run: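 PC3 at 1×10^4 cells per well attached 24 h, pretreated 1 h with carboxy-PTIO (0, 0.50, 3.13, 6.25, 12.50, 25, 50 μM), then compound added for 48 h; washed three times with PBS, growth read by CCK-8 as percent inhibition versus control cells; two experiments in triplicate.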

PC-3 [15] = assay: Cell cycle arrest in human PC-3 cells assessed as reduction in cell accumulation at S phase at 0.05 uM measured after 3 hrs by propidium iodide staining based flow cytometry; type: functional; how it was run: as §3
PC-3 [16] = assay: Induction of morphological changes in human PC-3 cells assessed as loss of adhesion at 0.05 uM measured after 24 hrs by phase contrast microscopy; type: functional, cell-based; how it was run: as §2
PC-3 [17] = assay: Induction of morphological changes in human PC-3 cells assessed as loss of adhesion at 0.05 uM measured after 24 hrs in presence of antioxidant N-acetyl-L-cysteine by phase contrast microscopy; type: functional, cell-based; how it was run: as §2
PC-3 [18] = assay: Cytotoxicity against human PC-3 cells assessed as reduction in cell viability at 0.05 uM measured after 24 hrs in presence of antioxidant N-acetyl-L-cysteine by SRB assay; type: functional, cell-based; how it was run: as §1
PC-3 [19] = assay: Cell cycle arrest in human PC-3 cells assessed as accumulation of cells at sub-G1 phase at 0.05 uM measured after 3 hrs by propidium iodide staining based flow cytometry (reference value: 0.75 +/- 0.21%); type: functional; how it was run: as §3
PC-3 [20] = assay: Induction of apoptosis in human PC-3 cells assessed as effect on BCL2 gene expression at 0.05 uM measured after 3 hrs by qPCR analysis; type: functional, cell-based; how it was run: as §4
PC-3 [21] = assay: Cell cycle arrest in human PC-3 cells assessed as increase in cell accumulation at G2/M phase in presence of antioxidant N-acetyl-L-cysteine at 0.05 uM measured after 3 hrs by propidium iodide staining based flow cytometry; type: functional; how it was run: as §3
PC-3 [22] = assay: Induction of DNA damage in human PC-3 cells assessed as increase in phosphorylated gamma-H2AX expression at 0.05 uM measured after 6 hrs by DAPI staining based confocal laser scanning microscopy; type: functional, cell-based
How it was run: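 γ-H2AX immunostaining: PC3 on coverslips (1×10^5 cells), serum-starved 18 h, then treated (methods state 1 h; legend states 6 h); fixed 3.7% formaldehyde, permeabilized 0.25% Triton X-100, blocked 3% albumin, anti-phospho-H2A.X Ser139 (1:500) then Alexa Fluor 488 secondary, DAPI nuclei; confocal, 500 cells per slide, three experiments; UVC 20 min positive control.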

PC-3 [23] = assay: Induction of apoptosis in human PC-3 cells assessed as necrotic cells at 0.05 uM measured after 6 hrs by Alexa Fluor 488-annexin V/propidium iodide staining based flow cytometry (reference value: 1.28%); type: functional
PC-3 [24] = assay: Cell cycle arrest in human PC-3 cells assessed as down regulation of CCND1 gene expression at 0.05 uM measured after 3 hrs by qPCR analysis; type: functional, cell-based; how it was run: as §4

SMILES: COc1cc(/C=C/C(=O)N2CCC=CC2=O)cc(OC)c1OCCCOc1no[n+]([O-])c1S(=O)(=O)c1ccccc1
- Activity (PC-3 [1]): inactive
- Activity (PC-3 [2]): Active
- Activity (PC-3 [3]): Active
- Activity (PC-3 [4]): Active; Significant Reduction Observed
- Activity (PC-3 [5]): Active
- Activity (PC-3 [6]): 9.17%
- Activity (PC-3 [7]): inactive
- Activity (PC-3 [8]): Active
- Activity (PC-3 [9]): Active
- Activity (PC-3 [10]): inactive
- Activity (PC-3 [11]): Active

SMILES: COc1cc(/C=C/C(=O)N2CCC=CC2=O)cc(OC)c1OCCCCCCCCCCCCOc1no[n+]([O-])c1S(=O)(=O)c1ccccc1
- Activity (PC-3 [12]): Active
- Activity (PC-3 [13]): inactive
- growth inhibition (GI) (PC-3 [14]): inactive
- Activity (PC-3 [15]): Active
- Activity (PC-3 [16]): Active; Partial Loss Of Adhesion Observed
- Activity (PC-3 [17]): inactive
- Activity (PC-3 [18]): inactive
- Activity (PC-3 [19]): 9.8%
- Activity (PC-3 [20]): inactive
- Activity (PC-3 [21]): Active
- Activity (PC-3 [22]): Active
- Activity (PC-3 [23]): 0.87%
- Activity (PC-3 [24]): Active
